Laboratory results published in ChEMBL document CHEMBL1125034, “Design and synthesis of 4H-3,1-benzoxazin-4-ones as potent alternate substrate inhibitors of human leukocyte elastase” (J Med Chem, 1990).

Assays:
[1] = target: T1, Neutrophil elastase (Homo sapiens, UniProt P08246); assay: Inhibition of human leukocyte elastase
T1 sequence (P08246 whole entry): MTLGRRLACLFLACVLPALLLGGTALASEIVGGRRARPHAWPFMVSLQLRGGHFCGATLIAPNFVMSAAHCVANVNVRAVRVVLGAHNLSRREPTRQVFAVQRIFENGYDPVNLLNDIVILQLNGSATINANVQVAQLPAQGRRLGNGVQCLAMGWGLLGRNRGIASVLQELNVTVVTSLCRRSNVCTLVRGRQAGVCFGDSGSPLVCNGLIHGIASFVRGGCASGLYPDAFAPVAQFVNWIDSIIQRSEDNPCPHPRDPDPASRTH

[2] = Alkaline hydrolysis rate of the compound; format: ADME
In short: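 Alkaline hydrolysis rate constants measured at several pH values at 25 °C. Loss of the long-wavelength UV chromophore (λmax typically 300-345 nm) was followed by spectrophotometer.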

CC(C)Nc1nc2cc(N)ccc2c(=O)o1
Ki [1]: 776 nM | Log kOH- [2]: -0.46

CCSc1nc2cc(CC)ccc2c(=O)o1
Ki [1]: 20.9 nM | Log kOH- [2]: 1.66

COC(=O)[C@H](CC(C)C)NC(=O)[C@H](CC(C)C)Nc1nc2cc(C)cc(C)c2c(=O)o1
Ki [1]: 39.8 nM

CCCCCNc1nc2cccc(C)c2c(=O)o1
Ki [1]: 3390 nM

COc1cc2nc(SCc3c[nH]c4ccccc34)oc(=O)c2cc1OC
Ki [1]: 12900 nM

Cc1cccc2nc(CBr)oc(=O)c12
Ki [1]: 151 nM | Log kOH- [2]: 1.58

Cc1cccc2nc(N(C(C)C)C(C)C)oc(=O)c12
Ki [1]: 398 nM

CCOC(=O)CNc1nc2ccccc2c(=O)o1
Ki [1]: 64600 nM | Log kOH- [2]: 1.4

CCc1cc(N(C)C)cc2nc(NC(C)C)oc(=O)c12
Ki [1]: 110 nM | Log kOH- [2]: -1.88

CCCc1nc2ccccc2c(=O)o1
Ki [1]: 2880 nM

COc1cc2nc(C)oc(=O)c2cc1OC
Ki [1]: 832000 nM | Log kOH- [2]: 0.53

CCCCN(CCCC)c1nc2cccc(C)c2c(=O)o1
Ki [1]: 363 nM

CCNc1nc2ccccc2c(=O)o1
Ki [1]: 52.5 nM

O=c1oc(N2CCCC2)nc2ccccc12
Ki [1]: 1910 nM | Log kOH- [2]: 0.97

C[C@H](N)C(=O)c1nc2ccccc2c(=O)o1
Ki [1]: 759 nM | Log kOH- [2]: 1.76

Nc1cccc(CNc2nc3ccccc3c(=O)o2)c1
Ki [1]: 1580 nM | Log kOH- [2]: 1.18

O=c1oc(Cc2ccccc2)nc2ccccc12
Ki [1]: 3630 nM

Cc1cccc2c(=O)oc(SCc3ccccc3)nc12
Ki [1]: 110 nM

Nc1nc2ccccc2c(=O)o1
Log kOH- [2]: 0.53

COC(=O)[C@@H](CC(C)C)NC(=O)[C@@H](CC(C)C)Nc1nc2cc(C)cc(C)c2c(=O)o1
Ki [1]: 102 nM

CCCCN(C(C)=O)c1nc2ccccc2c(=O)o1
Ki [1]: 10 nM | Log kOH- [2]: 2.48

CCSc1nc2ccc(C)cc2c(=O)o1
Ki [1]: 170 nM | Log kOH- [2]: 1.95

Cc1cccc2nc(NCC(C)(C)C)oc(=O)c12
Ki [1]: 240 nM

CCc1cc(OC)cc2nc(NC(C)C)oc(=O)c12
Ki [1]: 11 nM | Log kOH- [2]: -0.6

CCCCNc1nc2c(C)cccc2c(=O)o1
Ki [1]: 407 nM | Log kOH- [2]: 0.86

CCCOc1cc(CC)c2c(=O)oc(NC(C)C)nc2c1
Ki [1]: 21.4 nM

C[C@H](NC(=O)[C@@H]1CCCN1c1nc2ccccc2c(=O)o1)C(N)=O
Ki [1]: 234 nM

Cc1ccc(C)c2c(=O)oc(NC(C)C)nc12
Ki [1]: 6.61 nM | Log kOH- [2]: 0.2

Cc1cccc2ncoc(=O)c12
Ki [1]: 219 nM | Log kOH- [2]: 1.38

CCc1cccc2nc(N)oc(=O)c12
Log kOH- [2]: -0.08

O=c1oc(CBr)nc2ccccc12
Ki [1]: 955 nM | Log kOH- [2]: 2.06

CCOC(=O)Nc1ccc2c(=O)oc(OCC)nc2c1
Ki [1]: 17.8 nM | Log kOH- [2]: 1.46

CCOc1nc2cc(N)ccc2c(=O)o1
Ki [1]: 5.75 nM | Log kOH- [2]: 0.2

CCSc1nc2ccc(N(C)C)cc2c(=O)o1
Ki [1]: 339 nM | Log kOH- [2]: 1.76

CCOC(=O)CSc1nc2ccccc2c(=O)o1
Ki [1]: 72.4 nM | Log kOH- [2]: 2.93

CCC(C)(C)Nc1nc2ccccc2c(=O)o1
Ki [1]: 155 nM

COc1cccc2nc(C(F)(F)F)oc(=O)c12
Ki [1]: 417 nM | Log kOH- [2]: 3.54

CCSc1nc2cccc(CC)c2c(=O)o1
Log kOH- [2]: 1.37

Cc1ccccc1CNc1nc2ccccc2c(=O)o1
Ki [1]: 2820 nM | Log kOH- [2]: 1.01

CCOc1nc2cccc(CC)c2c(=O)o1
Ki [1]: 0.0427 nM | Log kOH- [2]: 1.17

CCOc1nc2c(C)ccc(C)c2c(=O)o1
Ki [1]: 0.0955 nM

CC(C)COC(=O)N(C)c1nc2ccccc2c(=O)o1
Ki [1]: 2.69 nM | Log kOH- [2]: 2.21

Cc1cccc2c(=O)oc(NCc3ccccc3)nc12
Ki [1]: 2000 nM | Log kOH- [2]: 0.92

CCN(CC)c1nc2ccccc2c(=O)o1
Ki [1]: 372 nM

O=c1oc(C(F)(F)C(F)(F)F)nc2ccccc12
Ki [1]: 110 nM

COC(=O)[C@@H](NC(=O)[C@H](C)Nc1nc2ccccc2c(=O)o1)C(C)C
Ki [1]: 182 nM

CCSc1nc2cc3ccccc3cc2c(=O)o1
Ki [1]: 72.4 nM | Log kOH- [2]: 2.54

CCc1cccc2nc(NC(C)C)oc(=O)c12
Log kOH- [2]: 0.31

CCCCN(CCCC)c1nc2cccc(CC)c2c(=O)o1
Ki [1]: 178 nM

Cc1ccc2nc(C(F)(F)F)oc(=O)c2c1
Ki [1]: 513 nM | Log kOH- [2]: 3.23

O=c1oc(SCc2ccccc2)nc2cc3ccccc3cc12
Ki [1]: 257 nM

CN(C)c1ccc(CNc2nc3ccccc3c(=O)o2)cc1
Ki [1]: 2000 nM | Log kOH- [2]: 1.81

CC(C)Sc1nc2ccccc2c(=O)o1
Ki [1]: 7.76 nM

CCc1cccc2nc(N(C(C)C)C(C)C)oc(=O)c12
Ki [1]: 70.8 nM

O=c1oc(OCc2ccccc2)nc2ccccc12
Ki [1]: 56.2 nM | Log kOH- [2]: 1.99

Cc1cccc2nc(NC3CCCC3)oc(=O)c12
Ki [1]: 200 nM

O=c1oc(-c2ccco2)nc2ccccc12
Ki [1]: 1780 nM | Log kOH- [2]: 1.94

O=c1oc(N2CCOCC2)nc2ccccc12
Ki [1]: 708 nM | Log kOH- [2]: 1.5

CCOC(=O)C(Cc1ccccc1)Nc1nc2ccccc2c(=O)o1 (centres undefined)
Ki [1]: 1200 nM

Cc1cccc2nc(N)oc(=O)c12
Log kOH- [2]: -0.05

O=c1oc(C(F)(F)C(F)(F)C(F)(F)F)nc2ccccc12
Ki [1]: 91.2 nM | Log kOH- [2]: 3.27

CCc1cccc2nc(N[C@@H](CC(C)C)C(=O)OC)oc(=O)c12
Ki [1]: 12 nM | Log kOH- [2]: 0.48

CSc1nc2ccccc2c(=O)o1
Ki [1]: 20.9 nM | Log kOH- [2]: 2.16

COc1cc2nc(SC/C=C/c3ccccc3)oc(=O)c2cc1OC
Ki [1]: 6920 nM

CCOc1nc2cccc(C(C)C)c2c(=O)o1
Ki [1]: 0.0708 nM | Log kOH- [2]: 0.96

CCN(CC)c1nc2c(C)ccc(C)c2c(=O)o1
Ki [1]: 105 nM

CCOc1nc2cccc(CBr)c2c(=O)o1
Ki [1]: 0.0676 nM | Log kOH- [2]: 1.93

COc1nc2cccc(C)c2c(=O)o1
Ki [1]: 10 nM

CCCCNc1nc2cccc(C)c2c(=O)o1
Log kOH- [2]: 0.41

COc1cccc2nc(C)oc(=O)c12
Ki [1]: 14500 nM | Log kOH- [2]: 0.83

CNc1nc2c(C)cccc2c(=O)o1
Ki [1]: 97700 nM

CCc1cccc2nc(C)oc(=O)c12
Ki [1]: 120 nM | Log kOH- [2]: 0.73

CC(=O)N(C)c1nc2ccccc2c(=O)o1
Ki [1]: 5.75 nM | Log kOH- [2]: 2.57

COc1cc2nc(OCc3ccccc3)oc(=O)c2cc1OC
Ki [1]: 933 nM | Log kOH- [2]: 0.97

CCOc1nc2cc(OC)cc(C)c2c(=O)o1
Ki [1]: 0.398 nM

CC(C)[C@H](NC(=O)C1CCCN1c1nc2ccccc2c(=O)o1)C(N)=O (some centres undefined)
Ki [1]: 468 nM

CCOc1nc2ccccc2c(=O)o1
Ki [1]: 6.46 nM | Log kOH- [2]: 1.91

Cc1cccc2c(=O)oc(NC(C)C)nc12
Ki [1]: 589 nM | Log kOH- [2]: 0.69

CCC(C)Nc1nc2ccccc2c(=O)o1 (centres undefined)
Ki [1]: 43.7 nM | Log kOH- [2]: 0.92

CC(C)(C)c1nc2ccccc2c(=O)o1
Ki [1]: 8910 nM | Log kOH- [2]: 1.38

Cc1cccc2nc(Nc3ccccc3)oc(=O)c12
Ki [1]: 110 nM

CC(C)COc1nc2ccccc2c(=O)o1
Ki [1]: 11.5 nM | Log kOH- [2]: 1.83

CCOc1nc2cccc(C)c2c(=O)o1
Ki [1]: 0.115 nM | Log kOH- [2]: 1.31

O=c1oc(-c2cccc([N+](=O)[O-])c2)nc2ccccc12
Ki [1]: 4370 nM | Log kOH- [2]: 1.82

Cc1nc2cccc(C)c2c(=O)o1
Ki [1]: 1000 nM | Log kOH- [2]: 0.85

Cc1cccc2nc(NCCC(C)C)oc(=O)c12
Ki [1]: 1550 nM
